The values that follow come from ChEMBL document CHEMBL1649395, “Synthesis and antibacterial activity of novel ketolides with 11,12-sulfur contained aryl alkyl side chains” (2011).

Assay type in all cases: functional
For test [1], the system named is Staphylococcus aureus. The experiment in a line: Antibacterial activity against methicillin-susceptible Staphylococcus aureus ATCC 29213 by broth microdilution method. The gist of the method: (§1)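 Strains were ATCC reference strains or clinical isolates from China's national antimicrobial resistance surveillance network (MOHNARIN). In vitro activity was measured by broth microdilution following NCCLS recommendations. Results are reported as minimum inhibitory concentration (MIC) in mg/L.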
For orientation: Broth dilution looks for growth in wells or tubes with falling amounts of substance.

Test [2] has as its system Haemophilus influenzae. The experiment in a line: Antibacterial activity against erythromycin-susceptible Haemophilus influenzae 07O114 by broth microdilution method. In short, it runs like this:
as §1

The test system of test [3] is Streptococcus pyogenes. The experiment in a line: Antibacterial activity against erythromycin-susceptible Streptococcus pyogenes 07U084 by broth microdilution method. In short, it runs like this:
as §1

Test [4] deals with Staphylococcus epidermidis. The experiment in a line: Antibacterial activity against methicillin-resistant Staphylococcus epidermidis 07R066 by broth microdilution method. The gist of the method: (§2)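 Clinical isolates were supplied by China's Ministry of Health National Antimicrobial Resistance Investigation Net (MOHNARIN). Activity was reported as minimum inhibitory concentration (MIC), determined by broth microdilution following NCCLS recommendations.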

The test system of test [5] is Staphylococcus epidermidis. The experiment in a line: Antibacterial activity against methicillin-susceptible Staphylococcus epidermidis 07T202 by broth microdilution method. The gist of the method:
as §1

The subject of test [6] is Streptococcus pneumoniae. The experiment in a line: Antibacterial activity against erythromycin-susceptible Streptococcus pneumoniae ATCC 49619 by broth microdilution method. In short, it runs like this:
as §1

Test [7] has as its system Staphylococcus epidermidis. The experiment in a line: Antibacterial activity against methicillin-susceptible Staphylococcus epidermidis 07C134 by broth microdilution method. In short, it runs like this: as §2
Test [8] deals with Haemophilus influenzae. The experiment in a line: Antibacterial activity against erythromycin-susceptible Haemophilus influenzae ATCC 49247 by broth microdilution method. The gist of the method:
as §1

For test [9], the system named is Haemophilus influenzae. Description: Antibacterial activity against erythromycin-susceptible Haemophilus influenzae 07O339 by broth microdilution method. The gist of the method: as §1
Test [10] relates to Streptococcus pyogenes. Description: Antibacterial activity against erythromycin-susceptible Streptococcus pyogenes 07U086 by broth microdilution method. In short, it runs like this:
as §1

Test [11] deals with Staphylococcus epidermidis. The experiment in a line: Antibacterial activity against methicillin-resistant Staphylococcus epidermidis 07A066 by broth microdilution method. The gist of the method:
as §2

In test [12] the test system is Haemophilus influenzae. The experiment in a line: Antibacterial activity against erythromycin-susceptible Haemophilus influenzae 07O394 by broth microdilution method. The gist of the method: as §1
For test [13], the system named is Staphylococcus aureus. The experiment in a line: Antibacterial activity against methicillin-susceptible Staphylococcus aureus ANS46 by broth microdilution method. The gist of the method:
as §1

Test [14] relates to Streptococcus pneumoniae. Description: Antibacterial activity against erythromycin-resistant Streptococcus pneumoniae 07P390 by broth microdilution method. In short, it runs like this:
as §2

In test [15] the test system is Streptococcus pyogenes. The experiment in a line: Antibacterial activity against erythromycin-resistant Streptococcus pyogenes 01-533 by broth microdilution method. In short, it runs like this: as §2
The test system of test [16] is Streptococcus pyogenes. Description: Antibacterial activity against erythromycin-resistant Streptococcus pyogenes 03-233 by broth microdilution method. The gist of the method: as §2
Test [17] relates to Streptococcus pneumoniae. Description: Antibacterial activity against erythromycin-susceptible Streptococcus pneumoniae 07H252 by broth microdilution method. In short, it runs like this: as §1
Test [18] relates to Streptococcus pneumoniae. The experiment in a line: Antibacterial activity against erythromycin-resistant Streptococcus pneumoniae 07D201 by broth microdilution method. In short, it runs like this:
as §2

In brackets after ≈: the same amount, converted by molar mass.

In the case of `CC[C@H]1OC(=O)[C@H](C)C(=O)[C@H](C)[C@@H](O[C@@H]2O[C@H](C)C[C@H](N(C)C)[C@H]2O)[C@@](C)(OC)C[C@@H](C)C(=O)[C@H](C)[C@H]2N(CCCSc3ccccn3)C(=O)O[C@]12C`, the MIC against Staphylococcus aureus [1] is 0.125 µg/mL (≈ 0.164 µM); against Haemophilus influenzae [2] it was 8 µg/mL (≈ 10.5 µM); in the test with Streptococcus pyogenes [3], 0.016 µg/mL (≈ 0.0209 µM); in test [4], 0.125 µg/mL (≈ 0.164 µM); in test [5], greater than 16 µg/mL; with Streptococcus pneumoniae [6], 0.016 µg/mL (≈ 0.0209 µM). Also, the MIC amounted to 0.125 µg/mL (≈ 0.164 µM) in test [7]; 8 µg/mL (≈ 10.5 µM) against Haemophilus influenzae [8]; 4 µg/mL (≈ 5.24 µM) against Haemophilus influenzae [9]; 0.016 µg/mL (≈ 0.0209 µM) in the test on Streptococcus pyogenes [10]; 0.125 µg/mL (≈ 0.164 µM) in test [11]; 8 µg/mL (≈ 10.5 µM) with Haemophilus influenzae [12]. In the test on Staphylococcus aureus [13], this compound came in with an MIC greater than 16 µg/mL.

On to `CC[C@H]1OC(=O)[C@H](C)C(=O)[C@H](C)[C@@H](O[C@@H]2O[C@H](C)C[C@H](N(C)C)[C@H]2O)[C@@](C)(OC)C[C@@H](C)C(=O)[C@H](C)[C@H]2N(CCCSc3nccc(C)n3)C(=O)O[C@]12C`, for which the MIC stood at 0.5 µg/mL (≈ 0.642 µM) against Staphylococcus aureus [1]; 8 µg/mL (≈ 10.3 µM) with Haemophilus influenzae [2]; 0.125 µg/mL (≈ 0.16 µM) against Streptococcus pyogenes [3]; 0.25 µg/mL (≈ 0.321 µM) in [4]; 0.25 µg/mL (≈ 0.321 µM) against Streptococcus pneumoniae [14]; 2 µg/mL (≈ 2.57 µM) in the test on Streptococcus pyogenes [15]. Further, the MIC in [5] is greater than 32 µg/mL; against Streptococcus pyogenes [16], 2 µg/mL (≈ 2.57 µM); in the test on Streptococcus pneumoniae [6], 0.062 µg/mL (≈ 0.0796 µM); with Streptococcus pneumoniae [17] it was 8 µg/mL (≈ 10.3 µM); in test [7], 0.25 µg/mL (≈ 0.321 µM); with Haemophilus influenzae [8] it was 8 µg/mL (≈ 10.3 µM). Besides, the MIC in the test on Haemophilus influenzae [9] is 8 µg/mL (≈ 10.3 µM); with Streptococcus pneumoniae [18], greater than 32 µg/mL; against Streptococcus pyogenes [10], 0.125 µg/mL (≈ 0.16 µM); in test [11], 0.5 µg/mL (≈ 0.642 µM); in the test with Haemophilus influenzae [12], 8 µg/mL (≈ 10.3 µM); with Staphylococcus aureus [13] it was greater than 32 µg/mL.

Consider `CC[C@H]1OC(=O)[C@H](C)C(=O)[C@H](C)[C@@H](O[C@@H]2O[C@H](C)C[C@H](N(C)C)[C@H]2O)[C@@](C)(OC)C[C@@H](C)C(=O)[C@H](C)[C@H]2N(CCCSc3nc(-c4ccccc4)c(-c4ccccc4)o3)C(=O)O[C@]12C`, for which the MIC was 4 µg/mL (≈ 4.41 µM) against Staphylococcus aureus [1]; greater than 16 µg/mL against Haemophilus influenzae [2]; 0.5 µg/mL (≈ 0.552 µM) in the test on Streptococcus pyogenes [3]; 4 µg/mL (≈ 4.41 µM) in test [4]; greater than 16 µg/mL in test [5]; 1 µg/mL (≈ 1.1 µM) against Streptococcus pneumoniae [6]. In addition, the MIC in test [7] was 4 µg/mL (≈ 4.41 µM); with Haemophilus influenzae [8], greater than 16 µg/mL; in the test on Haemophilus influenzae [9], greater than 16 µg/mL; against Streptococcus pyogenes [10], 0.5 µg/mL (≈ 0.552 µM); in test [11] it was 2 µg/mL (≈ 2.21 µM); in the test with Haemophilus influenzae [12], greater than 16 µg/mL. In addition, the MIC with Staphylococcus aureus [13] was greater than 16 µg/mL.

Consider `CCCc1cnc(SCCCN2C(=O)O[C@]3(C)[C@@H](CC)OC(=O)[C@H](C)C(=O)[C@H](C)[C@@H](O[C@@H]4O[C@H](C)C[C@H](N(C)C)[C@H]4O)[C@@](C)(OC)C[C@@H](C)C(=O)[C@H](C)[C@@H]23)nc1`, for which the MIC was 0.5 µg/mL (≈ 0.62 µM) in the test on Staphylococcus aureus [1]; 16 µg/mL (≈ 19.8 µM) in the test with Haemophilus influenzae [2]; 0.125 µg/mL (≈ 0.155 µM) with Streptococcus pyogenes [3]; 0.5 µg/mL (≈ 0.62 µM) in test [4]; greater than 16 µg/mL in test [5]; 0.125 µg/mL (≈ 0.155 µM) against Streptococcus pneumoniae [6]. In addition, the MIC is 0.5 µg/mL (≈ 0.62 µM) in [7]; 16 µg/mL (≈ 19.8 µM) in the test with Haemophilus influenzae [8]; 16 µg/mL (≈ 19.8 µM) in the test with Haemophilus influenzae [9]; 0.125 µg/mL (≈ 0.155 µM) against Streptococcus pyogenes [10]; 1 µg/mL (≈ 1.24 µM) in test [11]; 16 µg/mL (≈ 19.8 µM) with Haemophilus influenzae [12]. The same compound displayed an MIC against Staphylococcus aureus [13] greater than 16 µg/mL.

With `CC[C@H]1OC(=O)[C@H](C)C(=O)[C@H](C)[C@@H](O[C@@H]2O[C@H](C)C[C@H](N(C)C)[C@H]2O)[C@@](C)(OC)C[C@@H](C)C(=O)[C@H](C)[C@H]2N(CCCSc3nc4cc(OC)ccc4s3)C(=O)O[C@]12C`, the MIC against Staphylococcus aureus [1] was determined as 0.5 µg/mL (≈ 0.588 µM); against Haemophilus influenzae [2], 16 µg/mL (≈ 18.8 µM); against Streptococcus pyogenes [3], 0.062 µg/mL (≈ 0.0729 µM); in test [4] it was 0.25 µg/mL (≈ 0.294 µM); in test [5] it was 16 µg/mL (≈ 18.8 µM); in the test with Streptococcus pneumoniae [6], 0.125 µg/mL (≈ 0.147 µM). The MIC in test [7] worked out at 0.25 µg/mL (≈ 0.294 µM); in the test with Haemophilus influenzae [8] it was 16 µg/mL (≈ 18.8 µM); in the test on Haemophilus influenzae [9], 16 µg/mL (≈ 18.8 µM); in the test on Streptococcus pyogenes [10], 0.062 µg/mL (≈ 0.0729 µM); in [11] it was 0.5 µg/mL (≈ 0.588 µM); in the test with Haemophilus influenzae [12], 16 µg/mL (≈ 18.8 µM). Besides, the MIC against Staphylococcus aureus [13] was greater than 16 µg/mL.
